In ChEMBL document CHEMBL1132994, “Synthesis and anticonvulsant and neurotoxic properties of substituted N-phenyl derivatives of the phthalimide pharmacophore” (J Med Chem, 2000):
“And” between values parts separate entries of the source, which are not always exact repeats. Equal entries are not always repeated. The source made the active and inactive calls. The calls are words filed in the database; no cut-off is given here.

Legend:
Rattus norvegicus [1] = test: Anticonvulsant activity was measured in rats through seizures induced by maximal electroshock (MES) tests by oral administration of drug at a concentration of 30 mg/kg after 2 hours.; format: functional
Method in brief: (§1)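 Rats given a single oral dose of 30 or 50 mg/kg, depending on compound; MES protection scored at 15, 30, 60, 120 and 240 min. Activity graded by fraction of animals protected (0-25%, 25-50%, 50-75%, 75-100%); neurotoxicity monitored at the same time points.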

Rattus norvegicus [2] = test: Anticonvulsant activity was measured in rats through seizures induced by maximal electroshock (MES) tests by oral administration of drug at a concentration of 30 mg/kg after 15 minutes.; format: functional; method in brief: as §1
Mus musculus [3] = test: Neurotoxicity by rotarod test after intraperitoneal administration at a concentration of 300 mg/kg after 4 hours; Active; format: functional, organism-based; design: dose 300 mg/kg
Rattus norvegicus [4] = test: (§2) Toxicity screening in rats dosed orally with the compound; No toxicity; format: functional, organism-based
Method in brief: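 Rats given a single oral dose of 30 or 50 mg/kg, depending on compound. Minimal neurotoxicity was scored at 15, 30, 60, 120 and 240 min after dosing, alongside the MES test. Scores are graded by the percentage of animals affected.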

Rattus norvegicus [5] = test: Anticonvulsant activity was measured in rats through seizures induced by maximal electroshock (MES) tests by oral administration of drug at a concentration of 30 mg/kg after 30 minutes.; format: functional; method in brief: as §1
Mus musculus [6] = test: Neurotoxicity by rotarod test after intraperitoneal administration at a concentration of 300 mg/kg after 30 minutes; Active; format: functional, organism-based; design: dose 300 mg/kg
Mus musculus [7] = test: Anticonvulsant activity in mice through seizures induced by maximal electroshock (MES) tests after ip administration at a concentration of 300 mg/kg after 4 hours; Active; format: functional, organism-based; design: dose 300 mg/kg
Mus musculus [8] = test: Anticonvulsant activity in mice through seizures induced by maximal electroshock (MES) tests after ip administration at a concentration of 100 mg/kg after 30 min; Active; format: functional, organism-based; design: dose 100 mg/kg
Mus musculus [9] = test: Anticonvulsant activity in mice through seizures induced by subcutaneous pentylenetetrazole (scPTZ) tests after ip administration at a concentration of 300 mg/kg after 30 min; Active; format: functional, organism-based; design: dose 300 mg/kg
Rattus norvegicus [10] = test: Anticonvulsant activity was measured in rats through seizures induced by maximal electroshock (MES) tests by oral administration of drug after 4 hours.; format: functional; method in brief: as §1
Rattus norvegicus [11] = test: Anticonvulsant activity in rats through seizures induced by maximal electroshock (MES) tests after oral administration at a concentration of 30 mg/kg after 1 hour.; format: functional; method in brief: as §1
Mus musculus [12] = test: Anticonvulsant activity in mice through seizures induced by sc pentylenetetrazole (intraperitoneal administration at a concentration of 300 mg/kg after 4 hours; Inactive; format: functional, organism-based; design: dose 300 mg/kg
Mus musculus [13] = test: Neurotoxicity by rotarod test after intraperitoneal administration at a concentration of 300 mg/kg after 30 minutes; Inactive; format: functional, organism-based; design: dose 300 mg/kg
Rattus norvegicus [14] = test: Anticonvulsant activity was measured in rats through seizures induced by maximal electroshock (MES) tests by oral administration of drug after 15 minutes.; format: functional; method in brief: as §1
Mus musculus [15] = organism: Mus musculus; test: Current response was measured from -90 mV depolarizing voltage steps at 100 uM concentration on 5 N1E-115 neuroblastoma cells.; format: functional
Method in brief: (§3)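 Differentiated N1E-115 cells (3-5 days in 2.5% FCS, 2% DMSO), whole-cell clamped at -70 mV at room temperature. Bath had Cd2+ and TEA to block Ca2+ and K+ channels. Na+ currents evoked by steps from -80 to +60 mV after 90 ms prepulses to -90 or -60 mV, measured 1-2 min into compound exposure; reported as % of control.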

Mus musculus [16] = test: Anticonvulsant activity in mice through seizures induced by maximal electroshock (MES) tests after ip administration at a concentration of 100 mg/kg after 30 min; active; format: functional, organism-based; design: dose 100 mg/kg
Rattus norvegicus [17] = test: as §2; format: organism-based; conditions: in vivo, po
Rattus norvegicus [18] = test: Anticonvulsant activity was measured in rats through seizures induced by maximal electroshock (MES) tests by oral administration of drug after 30 minutes.; format: functional; method in brief: as §1
Mus musculus [19] = test: Anticonvulsant activity in mice through seizures induced by maximal electroshock (MES) tests after ip administration at a concentration of 300 mg/kg after 4 hours; Inactive; format: functional, organism-based; design: dose 300 mg/kg
Mus musculus [20] = test: Neurotoxicity determined by rotarod test after intraperitoneal administration at a concentration of 300 mg/kg after 4 hours; Inactive; format: functional, organism-based; design: dose 300 mg/kg
Mus musculus [21] = organism: Mus musculus; test: Current response was measured on 1 uM GABA at 10 uM concentration on 5 isolated mouse cortical neurons.; format: functional
Mus musculus [22] = test: Anticonvulsant activity in mice through seizures induced by sc pentylenetetrazole (intraperitoneal administration at a concentration of 300 mg/kg after 30 min; active; format: functional, organism-based; design: dose 300 mg/kg
Rattus norvegicus [23] = test: Effective dose required to assure anticonvulsant protection in 50% of rats dosed orally by scPTZ test.; format: functional; conditions: po
Method in brief: (§4)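 Rats dosed orally; ED50 is the dose giving anticonvulsant protection in 50% of animals in the MES or scPtz test. TD50 is the minimal neurotoxic dose in 50% of animals. Time to peak effect was also determined.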

Rattus norvegicus [24] = test: Anticonvulsant activity was measured in rats through seizures induced by maximal electroshock (MES) tests by oral administration of drug after 1 hour.; format: functional; method in brief: as §1
Rattus norvegicus [25] = test: Effective dose required to assure anticonvulsant protection in 50% of rats dosed orally by MES test.; format: functional; conditions: po; method in brief: as §4
Rattus norvegicus [26] = test: Anticonvulsant activity was measured in rats through seizures induced by maximal electroshock (MES) tests by oral administration of drug after 2 hours.; format: functional; method in brief: as §1
Mus musculus [27] = organism: Mus musculus; test: Current response was measured on 1 uM GABA at 100 uM concentration on 10 isolated mouse cortical neurons.; format: functional
[28] = dose eliciting minimal neurological toxicity in 50% of animals.; format: organism-based; conditions: rat, in vivo
Mus musculus [29] = organism: Mus musculus; test: Current response was measured from -60 mV depolarizing voltage steps at 100 uM concentration on 3 N1E-115 neuroblastoma cells.; format: functional; method in brief: as §3
Mus musculus [30] = organism: Mus musculus; test: Current response was measured on 100 uM kainate at 100 uM concentration on 7 isolated mouse cortical neurons.; format: functional
Method in brief: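 Cultured mouse fetal cortical neurons, whole-cell clamped at -60 mV and 23 °C. Bath had 1 µM glycine, 10 µM picrotoxin, strychnine and tetrodotoxin. Currents evoked by 100 µM kainate pulses with and without 100 µM compound via rapid perfusion; expressed as % of control, mean ± SEM, Student's t-test.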

Mus musculus [31] = organism: Mus musculus; test: Current response was measured on 1 uM GABA at 30 uM concentration on 6 isolated mouse cortical neurons.; format: functional
Mus musculus [32] = test: Anticonvulsant activity in mice through seizures induced by subcutaneous pentylenetetrazole (scPTZ) tests after ip administration at a concentration of 300 mg/kg after 4 hours; active; format: functional, organism-based; design: dose 300 mg/kg

## Nc1cccc(N2C(=O)c3ccccc3C2=O)c1
Rattus norvegicus [1]
  Activity in animals: 75%
Rattus norvegicus [2]
  Activity in animals: 50%
Mus musculus [3]
  Activity: Active
Rattus norvegicus [4]
  Toxicity: Not toxic
Rattus norvegicus [5]
  Activity in animals: 100%
Mus musculus [6]
  Activity: Active
Mus musculus [7]
  Activity: Active
Mus musculus [8]
  Activity: Active
Mus musculus [9]
  Activity: Active
Rattus norvegicus [10]
  Activity in animals: 100%
Rattus norvegicus [11]
  Activity in animals: 75%
Mus musculus [12]
  Activity: inactive

## Nc1ccc(N2C(=O)c3ccccc3C2=O)c(Cl)c1
Mus musculus [13]
  Activity: inactive
Rattus norvegicus [14]
  Activity in animals: 75%
Mus musculus [15]
  Response: 62%
Mus musculus [16]
  Activity: Active
Rattus norvegicus [17]
  Toxicity: No toxicity
Rattus norvegicus [18]
  Activity in animals: 100%
Mus musculus [19]
  Activity: inactive
Mus musculus [20]
  Activity: inactive
Mus musculus [21]
  Response: 174% and 99%
Mus musculus [22]
  Activity: Active
Rattus norvegicus [23]
  ED50: > 250 mg/kg
Rattus norvegicus [24]
  Activity in animals: 100%
Rattus norvegicus [25]
  ED50: 5.7 mg/kg
Rattus norvegicus [26]
  Activity in animals: 100%
Rattus norvegicus [10]
  Activity in animals: 100%
Mus musculus [27]
  Response: 118%
[28]
  TD50: > 500 mg/kg
Mus musculus [29]
  Response: 49%
Mus musculus [30]
  Response: 74%
Mus musculus [31]
  Response: 142%
Mus musculus [32]
  Activity: Active
